# Bioassay records deposited in PubChem BioAssay by several laboratories.
# In the library only some 2.9% were active in any assay of this set; here they are far more common.
# SIAE primary: inhibitors of human sialic acid acetylesterase SIAE | Q9HAT2 | SIAE FP-Rh probe binding, fluorescence polarization | inhibition, % at 9.66 µM | hit rate 0.69% among 370,000 | AID 1053197;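 active means inhibition above a cutoff: mean of compounds within the control limits plus 3 SD of those, cut at about 17% in these data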;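 further: 0% = plate median of compound wells and 100% = probe without SIAE protein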
# Target sequence (Q9HAT2 whole entry, looked up): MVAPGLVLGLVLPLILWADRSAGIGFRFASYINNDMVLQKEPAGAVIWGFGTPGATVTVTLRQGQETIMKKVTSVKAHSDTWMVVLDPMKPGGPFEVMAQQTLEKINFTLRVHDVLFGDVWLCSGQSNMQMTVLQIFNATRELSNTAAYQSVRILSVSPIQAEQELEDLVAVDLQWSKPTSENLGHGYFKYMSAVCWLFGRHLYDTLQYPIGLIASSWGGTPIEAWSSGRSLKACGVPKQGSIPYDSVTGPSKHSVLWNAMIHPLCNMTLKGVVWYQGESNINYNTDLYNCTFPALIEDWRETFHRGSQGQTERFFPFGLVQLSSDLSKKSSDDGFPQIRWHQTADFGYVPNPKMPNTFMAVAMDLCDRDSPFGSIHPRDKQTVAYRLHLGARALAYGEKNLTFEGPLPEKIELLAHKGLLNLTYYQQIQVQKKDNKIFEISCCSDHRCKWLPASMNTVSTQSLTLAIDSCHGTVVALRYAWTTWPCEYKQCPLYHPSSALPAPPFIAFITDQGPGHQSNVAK
# HTRA1 inh: blocks human HTRA1 serine peptidase; hit rate 0.5% among 340,000; recombinant HTRA1, FP-rhodamine activity-based probe, fluorescence polarization; AID 504803; Q92743; inhibition, % at 5.96 µM; in the data active means inhibition above about 36%;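 further: 0% = enzyme with DMSO and 100% = wells lacking enzyme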
# mABHD4 FP: ABHD4 (mouse) inhibition, primary FP screen | purified mABHD4, FP-Rh probe fluorescence polarization | inhibition, % at 8.92 µM | AID 720543 | hit rate 0.54% among 370,000;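 active means inhibition exceeding the mean over every tested compound plus 3 SD, cut at about 30% in these data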;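 further: 0% = plate median of compound wells and 100% = S159A mutant with DMSO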
#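 Material: mouse ABHD4 enzyme, wild type; Benchmarks: S159A mutant high control, sample median low control; Buffer or medium: HEPES pH 7.0, NaCl, Pluronic buffer; Signal: fluorescence polarization; Read-out: percent inhibition of probe binding, normalized to plate controls; Timing: pre-incubation 45 min, probe exposure 60 min, at 25 °C; Dosing: 8.92 µM, single dose.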
# TCR-CD3 inh: blocks the human TCR-CD3 interaction. inhibition, % at 9.4 µM. TAMRA-labeled TCR probe fluorescence, biochemical. hit rate 0.37% among 360,000; in the data active means inhibition above about 19%;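 further: recombinant mutant TCR 2C K166C tagged with TAMRA read by polarization; 0% = receptor in buffer alone and 100% = receptor with positive control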
# PRMT1 FP inh: blocks human protein arginine methyltransferase 1 | recombinant PRMT1, activity-based probe fluorescence polarization | hit rate 1.3% among 370,000 | Q99873 | inhibition, % at 2.79 µM;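 active means inhibition above about 21% made by adding two undisclosed values, limit read from the data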
# ATG4B inhibitor: blocks human ATG4B protease cleavage of LC3 substrate; Q9Y4P1; ATG4B cleavage of LC3-PLA2, NBD-HPC fluorescence, 1 h; inhibition, % at 8.33 µM; hit rate 0.51% among 340,000; AID 504462; in the data active means inhibition above about 40%
# An asterisk follows results filed as active; nt = no result shown; ! = not active in a repeat.
SMILES,SIAE primary,HTRA1 inh,mABHD4 FP,TCR-CD3 inh,PRMT1 FP inh,ATG4B inhibitor
CCC(c1ccc(OC)cc1)c1cn(C)c2ccccc12 (centres undefined),0,nt,-1,nt,3,nt
Cc1cc(-c2csc(NCc3ccccc3)n2)c(C)n1C,nt,37*,nt,nt,nt,10
COc1ccc(NC(=O)C2Cc3cccc(OC)c3O/C2=N\O)cc1 (centres undefined),-9,1,4,0,1,-3
C=C(CN(C)C)C(=O)c1ccc(C)cc1C,-5,0,5,-2,23*,-11
COc1ccc(NC(=S)NNC(=S)Nc2cccc(C(F)(F)F)c2)cc1,31*,28,12,-5,-1,-6
C#CCOCCOCCOCCNc1nc(N2CCN(C(=O)CCCCCCCCCCNC(=O)Cn3cc(CCCCCN)nn3)CC2)nc(N2CCN(C(=O)CCCCCCCCCCNC(=O)[C@H]([C@@H](C)CC)n3cc(CCCCN=C(N)N)nn3)CC2)n1,nt,-100,nt,nt,nt,49*
COc1cccc(/C=N\N2CCN(c3ccc(C)cc3)CC2)c1O,-1,nt,2,nt,-1,nt
COc1ccc(NC(=O)CN2c3cccc4cccc(c34)S2(=O)=O)c(OC)c1,-1,-13,-2,-2,0,-19
COc1ccc(N2C(=O)CC(N3CCOCC3)C2=O)cc1 (centres undefined),0,9,-3,1,21*,-6
O=C(CSc1nc2cc([N+](=O)[O-])ccc2n1-c1ccccc1)NCc1ccc2c(c1)OCO2,4,9,-6,-1,24*,-6
Cc1c(C)n(Cc2ccc(-c3ccccc3C(=O)O)cc2)c2ccc(C(=O)N[C@@H](C)c3ccc([N+](=O)[O-])cc3)cc12,-9,nt,9,nt,5,nt
O=[N+]([O-])c1ccc(SCCc2ccncc2)cc1,-4,3,5,3,24*!,-12
Nc1[nH]c2cc(Cl)ccc2c1C(=O)N1CCOCC1,3,nt,5,nt,-3,nt
CN1CCN(C(c2ccc(C(F)(F)F)cc2)c2ccc3cccnc3c2O)CC1 (centres undefined),3,nt,6,4,6,-7
CCn1c(N)c(C(=O)NC)sc1=S,10,11,1,8,25*,-4
Cc1ccc(/C=C2\SC(=S)N(C3CCS(=O)(=O)C3)C2=O)cc1 (centres undefined),-4,-1,-7,-8,10,0
Fc1ccc(-c2n[nH]c(=S)n2N=Cc2ccc(-c3ccccc3)cc2)cc1,-2,nt,4,nt,6,nt
COc1ccc(S[C@]2(C(=O)NCCc3ccccc3)CC(=O)N[C@@H]2c2ccc(OC)cc2)cc1,4,nt,-6,nt,-6,nt
Clc1ccc(C2=CC(c3ccco3)n3ncnc3N2)cc1 (centres undefined),-4,0,-5,8,64*,-7
N#CC1=C(SCc2ccccc2)NC(=O)CC1c1ccccc1 (centres undefined),1,-3,3,-2,1,-2
COc1cc(NC(=O)c2cc3cccc(OC)c3o2)cc(C(=O)Nc2cccc(C(F)(F)F)c2)c1,-137,-66,-45,45*,-1,-18
O=C(CSc1nncc(=O)[nH]1)Nc1cccc([N+](=O)[O-])c1,0,-1,5,4,33*,-12
COC(=O)Cc1cc(=O)n(-c2nc3ccccc3[nH]2)[nH]1,17,36,17,22*,3,-7
COc1cc(C(Nc2ccc3c(c2)OCO3)C(=O)NC2CCCCC2)cc(OC)c1OC (centres undefined),6,4,4,-1,25*,-15
CCCn1c(NC(=O)c2ccccc2)nc(Cc2ccccc2)c1-c1ccc(OC)cc1,-1,nt,8,nt,2,nt
SMILES,SIAE primary,HTRA1 inh,mABHD4 FP,TCR-CD3 inh,PRMT1 FP inh,ATG4B inhibitor
O=C(NCc1ccco1)c1cccc2c1C(=O)c1ccc(/C=C/c3ccccc3)cc1S2(=O)=O,-4,-37,6,-2,29*,5
CCCC(=O)N(C1CC(C)C(C#N)(C#N)C1(C#N)C#N)N(C)C (centres undefined),-9,-7,-6,-5,22*,-2
O=S(=O)(c1ccc(F)cc1)N1CCC(c2nc3ccccc3o2)CC1,4,nt,2,nt,-1,nt
C[n+]1c(/C=C/c2ccc3c(c2)OCO3)ccc2ccccc21,0,1,5,0,2,4
OCCN1CCN(C(=S)c2ccc(Br)cc2)CC1,-2,-2,5,1,22*,0
N#C/C(=C\c1ccc(O)c(O)c1)S(=O)(=O)c1ccccc1,20*,31,21,10,3,5
CC(C)CC1NC(=O)N(CC(=O)N2c3ccccc3NC(=O)C2(C)C)C1=O (centres undefined),20*,-2,2,0,1,-1
Oc1ccc(/C=N\Nc2cc(N3CCOCC3)nc(N3CCOCC3)n2)c(O)c1,23*,6,13,-7,3,3
COc1ccc(NC(=O)/C(Cl)=C(/Cl)S(=O)(=O)Cc2ccccc2)cn1,4,-9,-14,-7,24*,-9
O=C(O)C1Nc2c(C(=O)N3CCOCC3)cccc2C2C=CCC12 (centres undefined),nt,6,nt,nt,nt,2
COc1cc(/C=C2/C(=O)c3cccc([N+](=O)[O-])c3C2=O)c(Br)cc1O,-15,30,46*,-7,62*,8
O=C1NN(c2ccccc2)C(=O)/C1=C\c1ccccc1OCC(=O)N1CCOCC1,9,1,2,3,21*,16
O=C(OC12CCCN(C1)/C(=C/c1cccc(Cl)c1)C2)c1ccc(F)cc1 (centres undefined),-1,nt,1,nt,-3,nt
Cc1nn(Cc2ccc(C(=O)NC(C)(C)C)o2)c(C)c1Br,8,-3,-2,0,24*,2
COC(=O)[C@@]12CCCCC=C1N(CCc1ccc(Cl)cc1)C(=O)[C@H]2CC(=O)NCc1cccc(C(F)(F)F)c1,2,nt,-14,nt,-2,nt
CC(=O)c1ccc(NC(=O)C(C)OC(=O)CCN=C2NS(=O)(=O)c3ccccc32)cc1 (centres undefined),-3,-1,-4,-3,-4,-8
O=C(O)/C(=C\c1ccc(Cl)c([N+](=O)[O-])c1)c1ccc(S(=O)(=O)N2CCCC2)s1,-14,-16,20,8,23*,7
Cc1ccc(C2NC(=S)N3C(c4ccc(C)cc4)NC(=S)N23)cc1 (centres undefined),2,3,-3,-1,22*,nt
